Series [1] in a line: Inhibition of advanced glycation end product formation after 14 day in phosphate buffer at pH7.4 by spectrofluorimetry. It counts as physicochemical. Summed up: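 BSA (10 mg/mL stock) in 50 mM phosphate pH 7.4 with 0.02% sodium azide, plus 0.2 M fructose and glucose, incubated with serially diluted samples at 37 °C for 14 days in screw-cap tubes. Aminoguanidine served as reference. Fluorescence read at ex 350/em 450 nm. IC50 from dose-response curves, triplicate, mean ± SE.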

Series [2] addresses Aldo-keto reductase family 1 member B1 (Rattus norvegicus, UniProt P07943). Briefly: Inhibition of Sprague-Dawley rat lens aldose reductase by spectrofluorimetry. It counts as single protein. Summed up:
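Crude enzyme: supernatant of lenses from 8-week-old rats (250-280 g), homogenized in 135 mM Na/K phosphate pH 7.0 with 0.5 mM PMSF and 10 mM 2-mercaptoethanol, spun 14 000 rpm 30 min. NADP converted to fluorophore with NaOH/imidazole at 60 °C for 10 min, read ex 360/em 460 nm. IC50 from dose-response curves, triplicate, mean ± SE.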

Molecules are shown by their SMILES.

As for `CCCCO[C@]12C[C@]3(C)OC(O1)[C@]1(COC(=O)c4ccccc4)[C@@H]2C[C@@]31O[C@@H]1O[C@H](CO)[C@@H](O)[C@H](O)[C@H]1O`, the results for the half-inhibitory concentration (IC50) in series [1] and in series [2] were 10.8 µM and 36.2 µM, respectively.

As for `CO[C@H]1O[C@@]2(C)CC(=O)[C@H]3C[C@]2(O[C@@H]2O[C@H](COC(=O)c4ccccc4)[C@@H](O)[C@H](O)[C@H]2O)[C@]13COC(=O)c1ccccc1`, the concentration for half-maximal inhibition (IC50) (as a rule, the concentration at which inhibition is half-maximal) in series [1] was more than 500 µM; in series [2], more than 50 µM.

`Cc1cc2c(cc1O)[C@@H](CO)CO2`: the half-inhibitory concentration (IC50) in series [1] was 177 µM; in series [2], more than 50 µM.

In the case of `C[C@@]12C[C@@]3(O)OC(O1)[C@]1(COC(=O)c4ccc(O)cc4)[C@@H]3C[C@@]21O[C@H]1O[C@H](COC(=O)c2ccccc2)[C@@H](O)[C@H](O)[C@H]1O`, the IC50 was more than 500 µM in series [1] and more than 50 µM in series [2].

As for `C[C@@]12C[C@@]3(O)OC(O1)[C@]1(COC(=O)c4ccc(O)cc4)[C@@H]3C[C@@]21O[C@@H]1O[C@H](COC(=O)c2ccccc2)[C@@H](O)[C@H](O)[C@H]1O`, the half-maximal inhibitory concentration (IC50) in series [1] was more than 500 µM; in series [2], more than 50 µM.

Consider `C=C1CC[C@]2(C(=O)O)CC[C@]3(C)C(=CC[C@@H]4[C@@]5(C)CC[C@H](O)[C@@](C)(CO)[C@@H]5CC[C@]43C)[C@@H]2C1`, for which the half-inhibitory concentration (IC50) was more than 500 µM in series [1] and 28.8 µM in series [2].

As for `CO[C@@]12C[C@@H]3C(=O)[C@@](C)(C1)OC(O2)[C@H]3COC(=O)c1ccccc1`, the concentration for half-maximal inhibition (IC50) in series [1] is more than 500 µM; in series [2] it was more than 50 µM.

`O=C(O)CC1(CC(=O)O)CCCC1`: the IC50 in series [2] came out at 31.8 µM.

As for `C[C@@]12C[C@@]3(O)O[C@@H](O1)[C@]1(COC(=O)c4ccccc4)[C@@H]3C[C@]12O[C@@H]1O[C@H](COC(=O)c2ccccc2)[C@@H](O)[C@H](O)[C@H]1O` [BENZOYLPAEONIFLORIN], the concentration for half-maximal inhibition (IC50) in series [1] was more than 500 µM; in series [2], more than 50 µM.

On to `C[C@@]12C[C@@]3(O)O[C@@H](O1)[C@]1(COC(=O)c4ccccc4)[C@@H]3C[C@]12O[C@@H]1O[C@H](COC(=O)c2cc(O)c(O)c(O)c2)[C@@H](O)[C@H](O)[C@H]1O` [GALLOYLPAEONIFLORIN], for which the IC50 in series [1] stood at 11.3 µM; in series [2], 44.6 µM.

In the case of `C[C@@]12C[C@@]3(O)OC(O1)[C@]1(COC(=O)c4ccccc4)[C@@H]3C[C@@]21O[C@@H]1O[C@H](COC(=O)c2ccc(O)cc2)[C@@H](O)[C@H](O)[C@H]1O` [NUDANPINOSIDE H], the IC50 is more than 500 µM in series [1] and more than 50 µM in series [2].

Turning to `C[C@@]12C[C@@]3(O)O[C@@H](O1)[C@]1(COC(=O)c4ccc(O)cc4)[C@H]3C[C@@]12O[C@@H]1O[C@H](CO)[C@@H](O)[C@H](O)[C@H]1O` [OXYPAEONIFLORIN], the IC50 in series [1] is more than 500 µM; in series [2], more than 50 µM.

Consider `C[C@@]12CC(=O)[C@H]3C[C@]1(O)O[C@H](O2)[C@@H]3COC(=O)c1ccccc1` [PAEONIFLORIGENONE], for which the values for the IC50 in series [1] and in series [2] were more than 500 µM and more than 50 µM, respectively.

As to `C[C@@]12C[C@@]3(O)O[C@@H](O1)[C@]1(COC(=O)c4ccccc4)[C@H]3C[C@@]12O[C@@H]1O[C@H](CO)[C@@H](O)[C@H](O)[C@H]1O` [PAEONIFLORIN], the concentration for half-maximal inhibition (IC50) in series [1] is more than 500 µM; in series [2] it was more than 50 µM.

For the compound `COc1ccc(C(C)=O)c(O[C@@H]2O[C@H](CO[C@@H]3OC[C@H](O)[C@H](O)[C@H]3O)[C@@H](O)[C@H](O)[C@H]2O)c1` [PAEONOLIDE], the half-maximal inhibitory concentration (IC50) in series [1] was more than 500 µM; in series [2], more than 50 µM.

Consider `COc1ccc(C(C)=O)c(O)c1` [PAEONOL], for which the IC50 in series [1] was more than 500 µM; in series [2], more than 50 µM.

In the case of `CC1(C)[C@@H](O)CC[C@]2(C)[C@H]3C=CC4=C(O)C(=O)C(=O)[C@@]4(C)[C@]3(C)CC[C@@H]12` [PALBINONE], the IC50 in series [1] was more than 500 µM; in series [2], 11.4 µM.

In series [1], `N=C(N)NN` [PIMAGEDINE] showed an IC50 of 1030 µM.
